What was measured:
Type in all cases: functional
Lymphoma cell line [1] = assay: Ability to reverse the multidrug resistance (MDR) of mouse Lymphoma cells, FL-1at 2 ug/mL; set-up: reference not given here
Outline: (§1)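 L5178 mouse T-cell lymphoma cells carrying the MDR1 gene (via pHa MDR1/A retrovirus, kept under 60 ng/mL colchicine), with the L5178Y parent line. Cells grown in McCoy's 5A with 10% heat-inactivated horse serum. Cells at 2 × 10^6/mL in serum-free medium were given compound (1.0 mg/mL DMSO stock) for 10 min at room temperature. Rhodamine 123 (5.2 µM final) was then added for 20 min at 37 °C. Cells were washed twice, resuspended in PBS, and read by flow cytometry for FSC, SSC and FL-1.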

Lymphoma cell line [2] = assay: Ability to reverse the multidrug resistance (MDR) of mouse Lymphoma cells, fluorescence activity ratio at 2 ug/mL.
Outline: (§2)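 Rhodamine 123 accumulation by flow cytometry. MDR1-transduced L5178 mouse lymphoma cells and parental L5178Y cells at 2 × 10^6/mL in serum-free McCoy's 5A. Compound from DMSO stock for 10 min at room temperature, then 5.2 µM rhodamine 123 for 20 min at 37 °C, with two washes. Activity ratio: treated/untreated fluorescence of MDR cells divided by treated/untreated fluorescence of parental cells.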

Lymphoma cell line [3] = assay: Ability to reverse the multidrug resistance (MDR) of mouse Lymphoma cells, FL-1at 20 ug/mL; set-up: reference not given here; outline: as §1
Lymphoma cell line [4] = assay: Ability to reverse the multidrug resistance (MDR) of mouse Lymphoma cells, by shrinkage (FSC) at 20 ug/mL.; outline: as §1
Lymphoma cell line [5] = assay: Ability to reverse the multidrug resistance (MDR) of mouse Lymphoma cells, fluorescence activity ratio at 20 ug/mL.; outline: as §2
Lymphoma cell line [6] = assay: Ability to reverse the multidrug resistance (MDR) of mouse Lymphoma cells, by Granulation (SSC) at 20 ug/mL.; outline: as §1
Lymphoma cell line [7] = assay: Ability to reverse the multidrug resistance (MDR) of mouse Lymphoma cells, by Granulation (SSC) at 2 ug/mL.; outline: as §1
Lymphoma cell line [8] = assay: Ability to reverse the multidrug resistance (MDR) of mouse Lymphoma cells, by shrinkage (FSC) at 2 ug/mL.; outline: as §1
Lymphoma cell line [9] = assay: Ability to reverse the multidrug resistance (MDR) of mouse Lymphoma cells, by Granulation (SSC) at 4 ug/mL.; outline: as §1
Lymphoma cell line [10] = assay: Ability to reverse the multidrug resistance (MDR) of mouse Lymphoma cells, fluorescence activity ratio at 4 ug/mL.; outline: as §2
Lymphoma cell line [11] = assay: Ability to reverse the multidrug resistance (MDR) of mouse Lymphoma cells, FL-1at 4 ug/mL; outline: as §1
Lymphoma cell line [12] = assay: Ability to reverse the multidrug resistance (MDR) of mouse Lymphoma cells, by shrinkage (FSC) at 4 ug/mL.; outline: as §1
Lymphoma cell line [13] = assay: Ability to reverse the multidrug resistance (MDR) of mouse Lymphoma cells, FL-1at 5 ug/mL; outline: as §1
Lymphoma cell line [14] = assay: Ability to reverse the multidrug resistance (MDR) of mouse Lymphoma cells, fluorescence activity ratio at 5 ug/mL.; outline: as §2
Lymphoma cell line [15] = assay: Ability to reverse the multidrug resistance (MDR) of mouse Lymphoma cells, by Granulation (SSC) at 5 ug/mL.; outline: as §1
Lymphoma cell line [16] = assay: Ability to reverse the multidrug resistance (MDR) of mouse Lymphoma cells, by shrinkage (FSC) at 5 ug/mL.; outline: as §1

Row | Compound | FL-1 (Lymphoma cell line [1]) | Fluorescence activity ratio (Lymphoma cell line [2]) | FL-1 (Lymphoma cell line [3]) | FSC (Lymphoma cell line [4]) | Fluorescence activity ratio (Lymphoma cell line [5]) | SSC (Lymphoma cell line [6]) | SSC (Lymphoma cell line [7]) | FSC (Lymphoma cell line [8]) | SSC (Lymphoma cell line [9]) | Fluorescence activity ratio (Lymphoma cell line [10]) | FL-1 (Lymphoma cell line [11]) | FSC (Lymphoma cell line [12]) | FL-1 (Lymphoma cell line [13]) | Fluorescence activity ratio (Lymphoma cell line [14]) | SSC (Lymphoma cell line [15]) | FSC (Lymphoma cell line [16])
1 | CC(=O)O[C@@H]1[C@@H](OC(C)=O)C(C)(C)/C=C/[C@H](C)C(=O)[C@@]2(OC(C)=O)C[C@@H](C)[C@H](OC(=O)c3ccccc3)/C2=C\[C@](C)(O)[C@@H]1OC(C)=O | 532.78 | 8.87 | 401.98 | 565.55 | 6.7 | 232.7 | 237.88 | 562.62 |  |  |  |  |  |  |  | 
2 | C=C1[C@H](OC(C)=O)[C@@H](OC(C)=O)[C@@H](OC(C)=O)C(C)(C)/C=C/[C@H](C)[C@H](OC(C)=O)[C@@]2(O)C[C@@](C)(OC(C)=O)[C@H](OC(=O)c3ccccc3)[C@@H]2[C@H]1OC(C)=O | 505.23 | 16.77 | 888.3 | 587.54 | 29.48 | 239.54 | 239.85 | 577.39 |  |  |  |  |  |  |  | 
3 | C=C1[C@H](OC(C)=O)CC(=O)C(C)(C)/C=C/[C@@H](C)C(=O)[C@@]2(OC(C)=O)C[C@@](C)(OC(C)=O)[C@H](OC(C)=O)[C@@H]2[C@H]1OC(C)=O [ESULATIN B] | 31.47 | 2.58 | 95.54 | 631.19 | 7.83 | 307.84 | 313.58 | 642.45 |  |  |  |  |  |  |  | 
4 | C=C1[C@H](OC(C)=O)C[C@@H](OC(C)=O)C(C)(C)/C=C/[C@@H](C)C(=O)[C@@]2(OC(C)=O)C[C@@](C)(OC(C)=O)[C@H](OC(C)=O)[C@@H]2[C@H]1OC(C)=O [ESULATIN D] | 35.43 | 2.47 |  |  |  |  | 336.52 | 626.3 | 339.15 | 4.03 | 57.73 | 638.32 |  |  |  | 
5 | C=C1[C@H](OC(C)=O)C[C@@H](OC(=O)c2cccnc2)C(C)(C)/C=C/[C@@H](C)C(=O)[C@@]2(OC(C)=O)C[C@H](C)[C@H](OC(C)=O)[C@@H]2[C@H]1OC(C)=O | 423.87 | 34.74 | 906.08 | 640.31 | 74.27 | 297.54 | 300.61 | 634.95 |  |  |  |  |  |  |  | 
6 | CC(=O)O[C@@H]1[C@@H](OC(C)=O)C(C)(C)/C=C/[C@H](C)[C@H](OC(C)=O)[C@@]2(OC(C)=O)C[C@H](C)[C@H](OC(=O)c3ccccc3)/C2=C\[C@](C)(O)[C@@H]1OC(C)=O | 37.12 | 4.31 | 41.9 | 658.03 | 4.86 | 175.29 | 166.49 | 641.56 |  |  |  |  |  |  |  | 
7 | C=C1[C@H](OC(=O)C(C)C)[C@H](OC(=O)C(C)C)[C@@H](OC(C)=O)C(C)(C)[C@@H]2O[C@H]2[C@@H](C)C(=O)[C@@]2(OC(C)=O)C[C@@](C)(OC(C)=O)[C@H](OC(C)=O)[C@@H]2[C@H]1OC(C)=O | 31.98 | 3.71 | 34.14 | 667.76 | 3.96 | 176.12 | 165.11 | 659.4 |  |  |  |  |  |  |  | 
8 | COc1ccc(CCN(C)CCCC(C#N)(c2ccc(OC)c(OC)c2)C(C)C)cc1OC (stereo not drawn) [VERAPAMIL] |  |  |  |  |  |  |  |  |  |  |  |  | 170.3 | 8.27 | 177.48 | 569.63
9 | C=C1[C@H](OC(C)=O)[C@@H](O)[C@@H](OC(=O)c2cccnc2)C(C)(C)/C=C/[C@H](C)[C@H](OC(C)=O)[C@@]2(O)C[C@@](C)(OC(C)=O)[C@H](OC(=O)c3ccccc3)[C@@H]2[C@H]1OC(C)=O | 155.62 | 12.75 | 878.14 | 636.35 | 71.98 | 291.38 | 301.64 | 632.81 |  |  |  |  |  |  |  | 
10 | CC(=O)O[C@@H]1[C@@H](OC(C)=O)C(C)(C)/C=C/[C@H](C)[C@H](OC(C)=O)[C@@]2(OC(C)=O)C[C@@H](C)[C@H](OC(=O)c3ccccc3)[C@@H]2/C=C(\C)[C@@H]1O | 180.81 | 20.98 | 299.93 | 654.67 | 34.79 | 167.73 | 165.87 | 653.55 |  |  |  |  |  |  |  | 
11 | C=C1[C@H](OC(=O)C(C)C)[C@@H](O)[C@@H](OC(C)=O)C(C)(C)/C=C/[C@H](C)[C@H](OC(C)=O)[C@@]2(O)C[C@@](C)(OC(C)=O)[C@H](OC(=O)c3ccccc3)[C@@H]2[C@H]1OC(C)=O | 90.12 | 6.3 |  |  |  |  | 333.78 | 625.31 | 335.77 | 2.26 | 32.37 | 638.02 |  |  |  | 
12 | C=C1[C@H](OC(=O)C(C)C)[C@@H](OC(C)=O)[C@@H](OC(C)=O)C(C)(C)/C=C/[C@@H](C)C(=O)[C@@]2(OC(C)=O)C[C@@](C)(OC(C)=O)[C@H](OC(C)=O)[C@@H]2[C@H]1OC(C)=O | 166.44 | 5.52 | 444.35 | 620.4 | 14.75 | 254.87 | 246.26 | 589.78 |  |  |  |  |  |  |  | 
13 | CC(=O)O[C@@H]1[C@@H](OC(C)=O)C(C)(C)/C=C/[C@H](C)C(=O)[C@@]2(OC(C)=O)C[C@@H](C)[C@H](OC(=O)c3ccccc3)/C2=C\[C@](C)(OC(C)=O)[C@@H]1OC(C)=O | 634.88 | 10.57 | 965.2 | 563.73 | 16.08 | 228.49 | 238.57 | 561.94 |  |  |  |  |  |  |  | 
14 | CC(=O)O[C@@H]1[C@@H](OC(C)=O)C(C)(C)/C=C/[C@H](C)C(=O)C2(OC(C)=O)C[C@@](C)(O)[C@H](OC(=O)c3ccccc3)/C2=C\[C@](C)(OC(C)=O)[C@@H]1OC(C)=O (stereo partly drawn) | 525.32 | 8.75 | 764.3 | 555.8 | 12.73 | 231.39 | 235.31 | 558.57 |  |  |  |  |  |  |  | 

— ChEMBL document CHEMBL1135458, “Discovery and biological evaluation of a new family of potent modulators of multidrug resistance: reversal of multidrug resistance of mouse lymphoma cells by new natural jatrophane diterpenoids isolated from Euphorbia species” (2002)
